We go through ten compounds from ChEMBL document CHEMBL1144343 (J Med Chem, 2005).

The target in experiment [1] is T1, Angiotensin II receptor (AT-1) type-1 (Rattus norvegicus, UniProt P29089+P25095).
T1 sequence (P29089 whole entry): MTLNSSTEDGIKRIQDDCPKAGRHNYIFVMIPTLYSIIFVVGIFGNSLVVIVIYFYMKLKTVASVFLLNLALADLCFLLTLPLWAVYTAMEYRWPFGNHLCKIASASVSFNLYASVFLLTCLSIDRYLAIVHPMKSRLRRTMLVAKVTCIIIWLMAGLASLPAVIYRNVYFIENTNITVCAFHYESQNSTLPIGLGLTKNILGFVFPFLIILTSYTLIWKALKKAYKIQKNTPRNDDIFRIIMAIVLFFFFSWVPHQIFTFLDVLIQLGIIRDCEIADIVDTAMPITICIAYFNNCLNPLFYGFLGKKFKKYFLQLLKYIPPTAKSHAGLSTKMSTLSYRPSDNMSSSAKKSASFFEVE
T1 sequence (P25095 whole entry): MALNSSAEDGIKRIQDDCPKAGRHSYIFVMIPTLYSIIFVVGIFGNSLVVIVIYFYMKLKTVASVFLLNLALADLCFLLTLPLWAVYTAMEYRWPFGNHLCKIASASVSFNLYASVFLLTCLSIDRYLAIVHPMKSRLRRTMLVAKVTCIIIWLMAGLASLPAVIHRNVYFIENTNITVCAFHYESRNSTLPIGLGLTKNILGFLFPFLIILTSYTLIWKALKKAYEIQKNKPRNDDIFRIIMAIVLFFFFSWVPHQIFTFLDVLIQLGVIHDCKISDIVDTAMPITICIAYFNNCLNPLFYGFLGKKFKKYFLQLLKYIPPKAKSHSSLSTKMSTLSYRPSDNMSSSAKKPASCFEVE
Briefly: Displacement of [125I]-Ang II from angiotensin II receptor type 1 in rat liver membranes. Type of experiment: cell membranes, Membrane. For orientation: Displacement assays read how much labelled ligand stays bound in the presence of the test substance.

Experiment [2] concerns the target T2, Type-2 angiotensin II receptor (Homo sapiens, UniProt P50052).
T2 sequence (P50052 whole entry): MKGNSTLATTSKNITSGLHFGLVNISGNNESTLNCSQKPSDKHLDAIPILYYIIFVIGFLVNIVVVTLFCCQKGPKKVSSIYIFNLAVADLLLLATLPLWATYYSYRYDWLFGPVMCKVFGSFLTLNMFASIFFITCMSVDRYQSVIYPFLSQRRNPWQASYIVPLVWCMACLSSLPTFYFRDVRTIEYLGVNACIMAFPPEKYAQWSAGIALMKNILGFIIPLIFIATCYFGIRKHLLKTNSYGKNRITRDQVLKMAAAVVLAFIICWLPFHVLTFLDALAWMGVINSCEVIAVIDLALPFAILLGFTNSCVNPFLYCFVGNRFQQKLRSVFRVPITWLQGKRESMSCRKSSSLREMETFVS
Briefly: Displacement of [125I]-Ang II from angiotensin II receptor type 2 in pig uterus myometrium. Also noted: species or system Sus scrofa. As to conditions: target entry is the homologue from another species. The method, boiled down: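 Porcine uterine myometrial membranes (10 mg tissue equivalent) with 1 µM losartan to block AT1. Tris-HCl pH 7.4 buffer with NaCl, MgCl2, EDTA, 0.2% BSA and peptidase inhibitors. Filtration, γ-counting; nonspecific binding with 1 µM Ang II.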

The test system of a further experiment is NG108-15. Briefly: Effect on neurite outgrowth in NG108-15 cells after treatment for 3 days (control 2.26%).
Experiment [3] deals with T3, Type-2 angiotensin II receptor (Homo sapiens) (UniProt P50052).
T3 sequence (whole entry): T2 sequence (P50052 whole entry)
Description: Effect on [3H]thymidine incorporation into PC12 cells expressing AT2 receptors at 1.0 uM. Particulars: PC-12.

Where a SMILES comes first, the peptide text is derived from it. [ ]: non-standard residue; d: D form. Phe(4-NH2) = Nc1ccc(C[C@H](N)C(=O)O)cc1

One may read the Ki as the equilibrium dissociation constant of an inhibitor or competing ligand from its target. Read a low Ki as tighter binding. Regarding `C[C@H](NC(=O)[C@@H](N)CC(=O)O)C(=O)Nc1cccc2c1N[C@@H](Cc1ccc(O)cc1)C(=O)N(CC(=O)N[C@@H](Cc1c[nH]cn1)C(=O)N1CCC[C@H]1C(=O)N[C@@H](Cc1ccccc1)C(=O)O)C2`, the Ki in experiment [1] was more than 10 µM. The same measure, in the same setting: the result for `CC[C@@H](C)[C@@H](C(=O)N[C@@H](Cc1c[nH]cn1)C(=O)N1CCC[C@H]1C(=O)N[C@@H](Cc1ccccc1)C(=O)O)N1Cc2cccc(NC(=O)[C@H](CCCN=C(N)N)NC(=O)[C@@H](N)CC(=O)O)c2N[C@@H](Cc2ccc(O)cc2)C1=O` reads more than 10 µM. As to `CC(C)[C@H](NC(=O)[C@H](C)NC(=O)[C@@H](N)CC(=O)O)C(=O)Nc1cccc2c1N[C@@H](Cc1ccc(O)cc1)C(=O)N(CC(=O)N[C@@H](Cc1c[nH]cn1)C(=O)N1CCC[C@H]1C(=O)N[C@@H](Cc1ccccc1)C(=O)O)C2`, in experiment [1], the Ki is more than 10 µM. Turning to `CC[C@H](C)[C@H](NC(=O)[C@H](Cc1ccc(O)cc1)NC(=O)[C@@H](NC(=O)[C@H](CCCN=C(N)N)NC(=O)[C@@H](N)CC(=O)O)C(C)C)C(=O)N[C@@H](Cc1ccc(N)cc1)C(=O)N1CCC[C@H]1C(=O)N[C@@H](Cc1ccccc1)C(=O)O` (H-DRVYI[Phe(4-NH2)]PF-OH), in experiment [1], the Ki was more than 10 µM. For `CC(C)[C@H](NC(=O)[C@H](CCCN=C(N)N)NC(=O)[C@@H](N)CC(=O)O)C(=O)Nc1ccc2c(c1)CN(CC(=O)N[C@@H](Cc1c[nH]cn1)C(=O)N1CCC[C@H]1C(=O)N[C@@H](Cc1ccccc1)C(=O)O)C(=O)[C@H](Cc1ccc(O)cc1)N2`, the Ki in experiment [2] is 0.003 µM; in experiment [1], more than 10 µM. Besides, the Activity in the experiment with NG108-15 came out at 11.1%. In experiment [3], this compound had an Activity (Counts/minute) of 45400. `CC[C@@H](C)[C@@H](C(=O)N[C@@H](Cc1c[nH]cn1)C(=O)N1CCC[C@H]1C(=O)N[C@@H](Cc1ccccc1)C(=O)O)N1Cc2cccc(NC(=O)[C@@H](NC(=O)[C@H](CCCN=C(N)N)NC(=O)[C@@H](N)CC(=O)O)C(C)C)c2N[C@@H](Cc2ccc(O)cc2)C1=O`: the Ki in experiment [1] was more than 10 µM. Compound `Cc1cc(Cn2cnc3c2C[C@@H](C(=O)O)N(C(=O)C(c2ccccc2)c2ccccc2)C3)ccc1N(C)C` showed an Activity (Counts/minute) in experiment [3] of 68700. In experiment [1], `CC(C)[C@H](NC(=O)[C@H](CCCN=C(N)N)NC(=O)[C@@H](N)CC(=O)O)C(=O)Nc1cccc2c1N[C@@H](Cc1ccc(O)cc1)C(=O)N(CC(=O)N[C@@H](Cc1c[nH]cn1)C(=O)N1CCC[C@H]1C(=O)N[C@@H](Cc1ccccc1)C(=O)O)C2` returned a Ki of more than 10 µM. This compound returned an Activity with NG108-15 of 9.88%. In experiment [1], `NC(N)=NCCC[C@H](NC(=O)[C@@H](N)CC(=O)O)C(=O)Nc1ccc2c(c1)CN(CC(=O)N[C@@H](Cc1c[nH]cn1)C(=O)N1CCC[C@H]1C(=O)N[C@@H](Cc1ccccc1)C(=O)O)C(=O)[C@H](Cc1ccc(O)cc1)N2` displayed a Ki of more than 10 µM. Consider `NC(N)=NCCC[C@H](NC(=O)[C@@H](N)CC(=O)O)C(=O)Nc1cccc2c1N[C@@H](Cc1ccc(O)cc1)C(=O)N(CC(=O)N[C@@H](Cc1c[nH]cn1)C(=O)N1CCC[C@H]1C(=O)N[C@@H](Cc1ccccc1)C(=O)O)C2`, for which, in experiment [1], the inhibition constant (Ki) is more than 10 µM. This compound also registered an Activity in the experiment on NG108-15 of 9.35%.
